Legend:
[1] = test system: T98G cells; assay: Cell number using WST-1; assay type: cell-based, human; conditions: for reduction of cell number: T98G, 10 µM, WST-1
Procedure, shortened: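 T98G cells (ATCC, STR-authenticated, under 6 months in culture) grown in DMEM or RPMI with 10% FBS, 100 U/mL penicillin and 100 µg/mL streptomycin at 37°C, 5% CO2. Cells exposed to test compound at 10 µM, with nocodazole or paclitaxel (10 µM each) run in parallel. Cell number followed over 72 hrs by WST-1 per kit protocol. Mean ± SEM of at least 3 independent experiments.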

[2] = test system: bovine brain tubulin; assay: Cell-free MT assembly assay with purified tubulin; assay type: biochemical
[3] = test system: T98G cells; assay: Live cell imaging of EB3-GFP on assembling MTs; assay type: cell-based, human; conditions: nocodazole 1 µM, by 15 min
Procedure, shortened: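 T98G cells transfected with EB3-GFP and RFP-CenpB to mark growing MT plus ends and centromeres. Treated with test compound (0.5 or 3 µM) or nocodazole (1 µM). Movies of 30 sec at 500 ms intervals were taken on a deconvolution microscope starting 10 min after drug addition. Images were deconvolved, and MT assembly rates were tracked in interphase cells.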

[4] = test system: MDA-MB-231 breast cancer cells; assay: Viability of positive-control breast cancer cells; assay type: cell-based; conditions: MDA-MB-231, by 72 hrs

Row | Compound | reduction of cell number ([1]; 12 hrs) | reduction of cell number ([1]; 72 hrs) | level of free tubulin [2] | assembling MTs in live cells [3] | viability [4] | effect of caspase-3 inhibition on the antineoplastic action of ST-11 ([1]; Z-DEVD-FMK 10 µM, 15 min preincubation, ST-11 10 µM)
1 | COC(=O)Nc1nc2ccc(C(=O)c3cccs3)cc2[nH]1 [nocodazole] | 10–15% | 34% | triggered an increase the free tubulin | abolished all assembling MTs |  | 
2 | CC(=O)O[C@H]1C(=O)[C@@]2(C)[C@H]([C@H](OC(=O)c3ccccc3)[C@]3(O)C[C@H](OC(=O)[C@H](O)[C@@H](NC(=O)c4ccccc4)c4ccccc4)C(C)=C1C3(C)C)[C@]1(OC(C)=O)CO[C@@H]1C[C@@H]2O [paclitaxel] | 10–15% | inactive | decrease in free tubulin levels |  | reduced the viability | 
3 | Z-DEVD-FMK |  |  |  |  |  | blocked the antineoplastic action of ST-11
